# Results reported in ChEMBL document CHEMBL4376838, “Discovery of Novel Celastrol Derivatives as Hsp90-Cdc37 Interaction Disruptors with Antitumor Activity” (J Med Chem, 2019).
# Active and inactive are the calls of the source. The rule behind the calls is not given here.
# What was measured:
# A549 [1] = assay: Antiproliferative activity against human A549 cells assessed as inhibition of cell growth at 1.5 uM incubated for 48 hrs by MTT assay relative to control; format: functional; conditions: A549, 48 h; for inhibition of growth at 1.5 µM: read-out: GI
# A549 [2] = assay: Antiproliferative activity against human A549 cells assessed as inhibition of cell growth incubated for 48 hrs by MTT assay; format: functional, cell-based; conditions: A549, 48 h
# Outline: (§1)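 MTT read-out. Cells seeded at 5.0 × 10⁴ cells/ml and cultured 24 h, then exposed to the drug over a range of concentrations for 48 h, with matching DMSO as control. MTT (5 mg/ml) added for 4 h, supernatant removed, formazan dissolved in DMSO, OD read at 570 nm. Run in triplicate, mean ± SD (n = 3).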
# MCF7 = assay: Antiproliferative activity against human MCF7 cells assessed as inhibition of cell growth incubated for 48 hrs by MTT assay; format: functional, cell-based; conditions: MCF7, 48 h; outline: as §1
# HOS = assay: Antiproliferative activity against human HOS cells assessed as inhibition of cell growth incubated for 48 hrs by MTT assay; format: functional, cell-based; outline: as §1
# HepG2 = assay: Antiproliferative activity against human HepG2 cells assessed as inhibition of cell growth incubated for 48 hrs by MTT assay; format: functional, cell-based; conditions: HepG2, 48 h; outline: as §1
# A549 [3] = assay: Antiproliferative activity against human A549 cells assessed as inhibition of cell growth at 0.5 uM incubated for 48 hrs by MTT assay relative to control; format: functional; conditions: A549, 48 h, read-out: GI
# [4] = biological target: Heat shock protein HSP 90-alpha (Homo sapiens) (UniProt P07900); assay: Inhibition of ATP binding to human HSP90 alpha at 5 to 10 uM preincubated for 30 mins followed by gamma phosphate-linked ATP sepharose addition and measured after 30 mins by ATP-binding sepharose assay based western blot analysis
# Outline: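 Purified human Hsp90α incubated on ice 30 min with compound or DMSO in 10 mM Tris-HCl pH 7.5, 50 mM KCl, 5 mM MgCl2, 2 mM DTT, 20 mM Na2MoO4, 0.01% NP-40. γ-phosphate-linked ATP-Sepharose then added, 30 min at 37 °C with frequent mixing. Resin washed and pelleted, bound Hsp90α detected by SDS-PAGE/Western blot.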
# [5] = biological target: T1, Hsp90 co-chaperone Cdc37 (Homo sapiens) (UniProt Q16543); assay: Binding affinity to Cdc37 in human A549 cells assessed as inhibition of HSP90-Cdc37 interaction by measuring decrease in Akt phosphorylation level at 5 uM incubated for 12 hrs by Western blot analysis; format: cell-based
# T1 sequence (whole entry): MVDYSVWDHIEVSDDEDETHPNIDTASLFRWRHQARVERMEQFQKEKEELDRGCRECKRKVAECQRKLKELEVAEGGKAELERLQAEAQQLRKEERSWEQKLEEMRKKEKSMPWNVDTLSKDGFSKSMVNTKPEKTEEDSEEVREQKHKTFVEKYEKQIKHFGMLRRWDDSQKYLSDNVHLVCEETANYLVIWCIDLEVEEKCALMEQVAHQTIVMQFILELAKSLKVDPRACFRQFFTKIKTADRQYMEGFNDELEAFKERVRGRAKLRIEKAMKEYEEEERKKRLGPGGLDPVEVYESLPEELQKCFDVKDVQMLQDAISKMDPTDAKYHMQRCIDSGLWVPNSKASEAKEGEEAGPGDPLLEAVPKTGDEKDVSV
# Outline: (§2)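 A549 cells seeded 5×10^5 per 6 cm dish, grown 12 h, then exposed to compound or DMSO for 12 h. Lysates adjusted to 3 mg/ml protein (BCA), run on 10% SDS-PAGE, immunoblotted for p-Akt and Cdk4. Band levels quantified against Hsp90 loading control. Three separate experiments, mean ± SD.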
# [6] = biological target: T1, Hsp90 co-chaperone Cdc37 (Homo sapiens); assay: Binding affinity to Cdc37 in human A549 cells assessed as inhibition of HSP90-Cdc37 interaction by measuring decrease in CDK4 protein level at 5 uM incubated for 12 hrs by Western blot analysis; format: cell-based; outline: as §2
# A549 [7] = assay: Induction of apoptosis in human A549 cells assessed as viable cells at 1.2 uM incubated for 48 hrs by Annexin V-FITC and PI staining based flow cytometric analysis (reference value: 95.5%); format: functional; conditions: A549, 48 h, read-out: Activity
# Outline: (§3)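 A549 cells (4×10^5 per 6 cm dish) cultured 24 h, then treated 48 h with compound or DMSO. Cells gently harvested, washed twice in cold PBS, resuspended in binding buffer with Annexin V and PI, stained 15 min at room temperature in the dark, analysed by flow cytometry. Mean ± SD, n = 3.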
# A549 [8] = assay: Induction of apoptosis in human A549 cells assessed as early apoptotic cells at 1.2 uM incubated for 48 hrs by Annexin V-FITC and PI staining based flow cytometric analysis (reference value: 0.5%); format: functional; outline: as §3
# A549 [9] = assay: Induction of apoptosis in human A549 cells assessed as late apoptotic cells at 1.2 uM incubated for 48 hrs by Annexin V-FITC and PI staining based flow cytometric analysis (reference value: 3.0%); format: functional; outline: as §3
# A549 [10] = assay: Induction of apoptosis in human A549 cells assessed as necrotic cells at 1.2 uM incubated for 48 hrs by Annexin V-FITC and PI staining based flow cytometric analysis (reference value: 1.0%); format: functional; outline: as §3
SMILES,inhibition of growth at 1.5 µM (A549 [1]) [%],IC50 (A549 [2]) [µM],IC50 (MCF7) [µM],IC50 (HOS) [µM],IC50 (HepG2) [µM],inhibition of growth at 0.5 µM (A549 [3]) [%],inhibition at 1.5 µM (A549 [1]) [%],inhibition [4],inhibition [5],inhibition [6],viability at 1.2 µM (A549 [7]) [%],Activity (A549 [8]) [%],Activity (A549 [9]) [%],Activity (A549 [10]) [%]
CC1=C(O)C(=O)C=C2C1=CC=C1[C@@]2(C)CC[C@@]2(C)[C@@H]3C[C@](C)(C(=O)OCCCOC(=O)/C=C(\C#N)c4ccccc4)CC[C@]3(C)CC[C@]12C,53.7,1.41,0.98,0.45,0.76,,,,,,,,,
"COC(=O)CSC1C=C2C(C)(CC[C@@]3(C)[C@@H]4C[C@](C)(C(=O)OCCCOC(=O)/C=C(\C#N)c5ccc(F)cc5)CC[C@]4(C)CC[C@]23C)c2cc(OC(C)=O)c(OC(C)=O)c(C)c21 (single isomer, unassigned)",,,,,,20.5,,,,,,,,
COc1ccc(/C(C#N)=C/C(=O)OCCCOC(=O)[C@]2(C)CC[C@]3(C)CC[C@]4(C)C5=CC=C6C(=CC(=O)C(O)=C6C)[C@]5(C)CC[C@@]4(C)[C@@H]3C2)cc1,53.4,1.09,1.1,1.75,1.27,,,,,,,,,
COc1ccc(/C(C#N)=C/C(=O)OCCOC(=O)[C@]2(C)CC[C@]3(C)CC[C@]4(C)C5=CC=C6C(=CC(=O)C(O)=C6C)[C@]5(C)CC[C@@]4(C)[C@@H]3C2)cc1,48.1,1.79,0.97,1.14,0.97,,,,,,,,,
CC1=C(O)C(=O)C=C2C1=CC=C1[C@@]2(C)CC[C@@]2(C)[C@@H]3C[C@](C)(C(=O)OCCOC(=O)/C=C(\C#N)c4ccc(F)cc4)CC[C@]3(C)CC[C@]12C,65.9,1.02,2.35,2.18,3.89,,,,,,,,,
CC1=C(O)C(=O)C=C2C1=CC=C1[C@@]2(C)CC[C@@]2(C)[C@@H]3C[C@](C)(C(=O)OCCOC(=O)/C=C(\C#N)c4ccccc4)CC[C@]3(C)CC[C@]12C,59.6,1.02,0.7,0.54,0.65,,,,,,,,,
CC1=C(O)C(=O)C=C2C1=CC=C1[C@@]2(C)CC[C@@]2(C)[C@@H]3C[C@](C)(C(=O)O)CC[C@]3(C)CC[C@]12C [CELASTROL],,1.48,2.04,1.46,3.18,,48,inactive,Active,Active,73,7.5,15.6,3.9
